MBD2 inh: blocks human MBD2 binding to methylated DNA; TR-FRET, MBD2 binding to methylated oligonucleotide; 0.31% of 370,000 active; AID 686964; Q9UBB5; inhibition, % at 4.4 µM; in the data active means inhibition above about 13%
Rin1 Abl inh: inhibitors of human Rin1-Abl protein interaction; inhibition, % at 7.35 µM; AID 588664; TR-FRET Rin1/Abl binding, biochemical; 0.4% of 360,000 active; P00519+Q13671; in the data active means inhibition above about 5%, passing the limit was not always enough
B2AR ag: human beta-2 adrenergic receptor agonism by FAP | P07550 | Am2.2-beta2AR cells, FAP receptor internalization, flow cytometry | response, % (test concentration not listed) | 0.43% of 340,000 active | AID 504454;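 active means response above a set limit, near 3 SD of response in nonfluorescent compounds, cut at about 42% in these data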
Target sequence (P07550 whole entry, looked up): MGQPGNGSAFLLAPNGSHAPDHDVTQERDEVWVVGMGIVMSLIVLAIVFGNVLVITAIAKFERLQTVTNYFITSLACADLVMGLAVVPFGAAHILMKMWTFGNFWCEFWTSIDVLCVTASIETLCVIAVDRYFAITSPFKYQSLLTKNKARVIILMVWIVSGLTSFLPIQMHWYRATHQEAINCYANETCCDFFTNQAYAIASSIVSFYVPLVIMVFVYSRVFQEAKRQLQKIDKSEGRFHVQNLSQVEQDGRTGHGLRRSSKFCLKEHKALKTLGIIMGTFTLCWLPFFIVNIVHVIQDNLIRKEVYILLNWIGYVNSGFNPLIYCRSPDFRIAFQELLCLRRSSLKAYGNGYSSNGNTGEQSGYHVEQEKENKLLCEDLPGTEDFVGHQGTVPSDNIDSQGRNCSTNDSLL
UHRF1 binding: UHRF1 methyl-DNA binding inhibition; Q96T88; UHRF1 binding to methylated oligo, TR-FRET; inhibition, % at 4.4 µM; 0.75% of 370,000 active; AID 687016; in the data active means inhibition above about 21%;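 further: UHRF1 SRA domain binding a hemimethylated CpG hairpin DNA probe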
ABHD5 PLIN5 PPI: blocks binding of human ABHD5 to perilipin-5; 0.78% of 360,000 active; inhibition, % at 4 µM; Split G. princeps luciferase complementation, luminescence, 4 h; AID 602281; Q00G26+Q8WTS1;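 active means inhibition above the mean inhibition across every tested compound plus 3 SD, cut at about 22% in these data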
Arr AP2 block: inhibitors of human beta-arrestin and AP2 interaction. FITC-arrestin peptide / GST-AP2 beads, flow cytometry; AP2 beta2 appendage carries R879A mutation. inhibition, % at 10 µM. 0.31% of 340,000 active;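 active means inhibition above a set limit, near 3 SD of compounds lacking own fluorescence, cut at about 54% in these data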
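test system = AP2 appendage R879A on GSH beads | buffer or medium = PBS plus Tween 20 (0.05%) and BSA (0.1%) | incubation = 12 min plus 1 h, RT | detection = bead flow cytometry, FITC channel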
ABHD5 PLIN5 conf: confirmation of human ABHD5-PLIN5 interaction inhibitors; shares compounds with ABHD5 PLIN5 PPI; inhibition, % at 4 µM; biochemical ABHD5-PLIN5 interaction, luminescence; 67% of 2,200 active; in the data active means inhibition above about 23%
HNF4 counter: HNF4 split-luciferase signal hit, counter-screen; shares compounds with ABHD5 PLIN5 PPI; HNF4 dimerization, luminescence, biochemical; inhibition, % at 4 µM; 77% of 2,200 active; AID 651674;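 active means mean inhibition across replicate wells exceeding the computed hit threshold, cut at about 13% in these data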;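 further: light from luciferase halves that rejoin when HNF4 fusion proteins dimerize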
Of the large screens only hits and unclear results are named; the others gave an inactive call (follow-up assays come after a bar, where shown). Rows were chosen to be rich in hits. Some 2.5% of all compounds tested hit in one or more screens of this group.

Cc1cc(N2C3CCC2CC(O)(c2ccc(F)cc2)C3)nc(-c2ccccc2)n1 (stereo not drawn)	none
CC1CC(C)CN(C(=O)C(C)N(C)CC(=O)Nc2ccccc2Cl)C1 (stereo not drawn)	none
N#Cc1ccc(/C=C2\CC3(OC(=O)C4CCCCC4)CCCN2C3)cc1 (stereo not drawn)	none (no result: Rin1 Abl inh, B2AR ag, ABHD5 PLIN5 PPI, Arr AP2 block)
C=C1C(=O)[C@]23C[C@H]1CC[C@H]2[C@]1(C)[C@@H](OC(C)=O)CC[C@@](C)(C(=O)O)[C@H]1C[C@@H]3OC(C)=O	none (no result: B2AR ag, Arr AP2 block)
Cc1ccc(C(=O)/C=C/C(=O)O)cc1	ABHD5 PLIN5 PPI 93 | ABHD5 PLIN5 conf 95 | HNF4 counter 106
O=C(CC1Sc2ncnn2C1=O)Nc1ccccc1 (stereo not drawn)	ABHD5 PLIN5 PPI 27 | ABHD5 PLIN5 conf inactive | HNF4 counter 47
C=C1C(=O)[C@]23C[C@H]1CCC2[C@]1(C)CCC[C@@](C)(C(=O)O)C1C[C@@H]3O (stereo partly drawn)	ABHD5 PLIN5 PPI 51 (no result: B2AR ag, Arr AP2 block) | ABHD5 PLIN5 conf 46 | HNF4 counter 102
CC(=O)C1=C(C)NC(C)=C(C(C)=O)C1c1ccc(-c2ccccc2Cl)o1	ABHD5 PLIN5 PPI 52 | ABHD5 PLIN5 conf inactive | HNF4 counter 38
C[C@H]1[C@@H](OC(=O)N2CCN(c3ccccc3)CC2)CC[C@@]23CCCN2C(=O)CCC[C@@H]13	none (no result: Rin1 Abl inh, B2AR ag, ABHD5 PLIN5 PPI, Arr AP2 block)
O=C(Nc1ccc(F)cc1F)C1CCN(c2nnc(-n3cccc3)s2)CC1	none (no result: Rin1 Abl inh, B2AR ag, ABHD5 PLIN5 PPI, Arr AP2 block)
Cc1ccc(-n2c(SCC(=O)Nc3ccccc3-c3ccccc3)nnc2-c2cnccn2)cc1	none (no result: Rin1 Abl inh, B2AR ag, ABHD5 PLIN5 PPI, Arr AP2 block)
COCC#Cc1ccc(CC[C@H]2O[C@H]3CC[C@H](CO)O[C@H]3C[C@H]2n2cc(C(C)(C)O)nn2)cc1	none (no result: Rin1 Abl inh, B2AR ag, ABHD5 PLIN5 PPI, Arr AP2 block)
O=C1C(SCCO)=C(SCCO)C(=O)c2ccccc21	ABHD5 PLIN5 PPI 97 | ABHD5 PLIN5 conf 104 | HNF4 counter 111
Cc1cc(C(=O)OCCCN(C)C2CN(Cc3cn(Cc4ccccc4C(F)(F)F)nn3)S(=O)(=O)C2)no1 (stereo not drawn)	none (no result: Rin1 Abl inh, B2AR ag, ABHD5 PLIN5 PPI, Arr AP2 block)
COc1cc(/C=N/N=C(N)N)ccc1OCc1ccc(Cl)cc1	ABHD5 PLIN5 PPI 24 | ABHD5 PLIN5 conf inactive | HNF4 counter inactive
O=C(Nc1cccc(-c2cccc(Cl)c2)c1)C1CCN(Cc2ccc(CO)o2)CC1	ABHD5 PLIN5 PPI 27 | ABHD5 PLIN5 conf inactive | HNF4 counter inactive
Cc1csc(NC(=O)c2ccc(COc3cccc(F)c3)o2)n1	none (no result: Rin1 Abl inh, B2AR ag, ABHD5 PLIN5 PPI, Arr AP2 block)
Cc1ccc(/C=C/C(=O)N2CCc3ccccc32)o1	UHRF1 binding 31, ABHD5 PLIN5 PPI 24 | ABHD5 PLIN5 conf inactive | HNF4 counter 50
CCOc1cc(C=C(C(=O)OC)C(=O)OC)ccc1OCc1ccc([N+](=O)[O-])cc1	ABHD5 PLIN5 PPI 66 | ABHD5 PLIN5 conf 96 | HNF4 counter 90
C[C@@H]1C(=O)N2N=Cc3ccccc3[C@H]2N2N=Cc3ccccc3[C@@H]12	none (no result: Rin1 Abl inh, B2AR ag, ABHD5 PLIN5 PPI, Arr AP2 block)
COc1cccc2c1C(=O)C=C(C)C2=O	ABHD5 PLIN5 PPI 37 | ABHD5 PLIN5 conf 57 | HNF4 counter 64
O=C(Cn1c(=O)n(Cc2ccco2)c(=O)c2ccccc21)Nc1cccc(Cl)c1	ABHD5 PLIN5 PPI 42 | ABHD5 PLIN5 conf inactive | HNF4 counter inactive
O=C(c1ccccc1NS(=O)(=O)c1ccc([N+](=O)[O-])cc1[N+](=O)[O-])N1O[C@@H]2C=C[C@H]1C2	ABHD5 PLIN5 PPI 27 | ABHD5 PLIN5 conf 49 | HNF4 counter 74
CCOc1ccccc1CN1CCN(Cc2[nH]c3ccccc3c2C)CC1CCO (stereo not drawn)	ABHD5 PLIN5 PPI 27 | ABHD5 PLIN5 conf inactive | HNF4 counter inactive
Cc1ncc(N=Nc2ccccc2Cl)c(-c2ccccc2)n1	none
CC(C)N1CCCCC(NC(=O)c2ccc(F)c(F)c2)C1=O (stereo not drawn)	none (no result: Rin1 Abl inh, B2AR ag, ABHD5 PLIN5 PPI, Arr AP2 block)
Cc1cc(C)cc(OCC(=O)NNC(=O)C2CCCO2)c1 (stereo not drawn)	none
COC(=O)[C@]12C[C@H](CC(=O)N3CCC(c4ccccc4)CC3)C(=O)N(Cc3ccco3)C1=C[C@H](C1CCCC1)O[C@@H]2C	none (no result: Rin1 Abl inh, B2AR ag, ABHD5 PLIN5 PPI, Arr AP2 block)
COC1CC(C)C(OC)c2cc(O)cc(c2O)NC(=O)C(C)=CC=CC(C)C(OC(N)=O)C(C)=CC(C)C1OC (stereo not drawn)	ABHD5 PLIN5 PPI 43 | ABHD5 PLIN5 conf 52 | HNF4 counter 93
COC(=O)C/C=N/N=C1/NC(=O)/C(=C/C(=O)O)S1	ABHD5 PLIN5 PPI 26 | ABHD5 PLIN5 conf inactive | HNF4 counter 19
C=C1C(=O)[C@]23C[C@H]1CCC2[C@]1(C)C(=O)CC[C@@](C)(C(=O)O)C1C[C@@H]3O (stereo partly drawn)	ABHD5 PLIN5 PPI 46 (no result: B2AR ag, Arr AP2 block) | ABHD5 PLIN5 conf 41 | HNF4 counter 100
COC(=O)[C@]12C[C@H](CC(=O)N3CCCC3)C(=O)N(Cc3cccc4ccccc34)C1=C[C@H](C1CCCC1)O[C@@H]2C	none (no result: Rin1 Abl inh, B2AR ag, ABHD5 PLIN5 PPI, Arr AP2 block)
O=C(NC1CCCCN(Cc2cccc(Cl)c2)C1=O)c1cccc(C(F)(F)F)c1 (stereo not drawn)	none (no result: Rin1 Abl inh, B2AR ag, ABHD5 PLIN5 PPI, Arr AP2 block)
Nc1nc(-c2ccccc2)c(N=Nc2ccccc2Cl)s1	ABHD5 PLIN5 PPI 24 | ABHD5 PLIN5 conf 26 | HNF4 counter 17
C=CCOc1ccccc1C(=O)/C=C1/C(=O)Nc2ccccc21	ABHD5 PLIN5 PPI 85 | ABHD5 PLIN5 conf 95 | HNF4 counter 97
Cc1ccc(-c2nc3cnccn3c2Nc2ccccc2)o1	ABHD5 PLIN5 PPI 25 | ABHD5 PLIN5 conf 39 | HNF4 counter 84
O=[N+]([O-])c1cccc2[nH]c(CNc3nc(N4CCOCC4)nc4c3ncn4-c3ccsc3)nc12	none (no result: Rin1 Abl inh, B2AR ag, ABHD5 PLIN5 PPI, Arr AP2 block)
COP(=O)(OC)C(Cc1ccccc1)NC(=O)CNC(=O)OCc1ccccc1 (stereo not drawn)	none (no result: Rin1 Abl inh, B2AR ag, ABHD5 PLIN5 PPI, Arr AP2 block)
CN(C)CCCNC(=O)/C(=C\c1ccc(-c2ccc(Br)cc2)o1)NC(=O)c1ccccc1	ABHD5 PLIN5 PPI 24 | ABHD5 PLIN5 conf inactive | HNF4 counter inactive
O=C(Cn1cc(COc2c(F)c(F)c(Br)c(F)c2F)nn1)c1ccc(O)cc1	none
CC1(S(=O)(=O)O)CC(=O)c2ccccc2C1=O (stereo not drawn)	ABHD5 PLIN5 PPI 29 | ABHD5 PLIN5 conf 42 | HNF4 counter 56

Bioassay records from PubChem.
